The text below walks through data of ChEMBL document CHEMBL1135662, “Effects of isoprenoid analogues of SDB-ethylenediamine on multidrug resistant tumor cells alone and in combination with chemotherapeutic drugs” (J Med Chem, 2002).

The nature of data set [1]: Index of sensitisation (IS)in presence of ADM and HET-SR-2SC-LNM. Format: functional. An outline of the steps:
(§1)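 HET-SR-2SC-LNM or 2SC/20 cells exposed for 72 h to a vinblastine or adriamycin dose series, alone or with modulator at 5 µM. IC50 by MTT (540 nm). IS is the mean IC50 with the drug alone divided by the mean IC50 with drug plus modulator. Four repeats.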

Data set [2] can be described thus: Index of sensitisation (IS)in presence of VBL and HET-SR-2SC-LNM. Format: functional. An outline of the steps: as §1
The nature of data set [3]: Intracellular uptake of drug in presence of ADM and VRP in HET-SR-2SC-LNM cell line. To be noted: Mesocricetus auratus.
Data set [4] in a line: Cytotoxicity against cell line McA RH 7777/0.4 and Pgp determined by MTT test. The class given is functional. Conditions: Rattus norvegicus, McA-RH7777. For orientation: Tetrazolium dyes change colour on reduction, which living cells bring about.
A short description of data set [5]: Index of sensitisation (IS)in presence of VBL and 2SC/2O. The class given is functional. Summed up: as §1
Data set [6] concerns K562. Briefly: Cytotoxicity against cell line K562i/S9 and pgp determined by MTT test. The class given is functional, cell-based. To be noted: Homo sapiens. An outline of the steps:
(§2)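 MTT assay after 72 h exposure, in duplicate. Human lung carcinoma COR L23/P and its adriamycin-selected MRP-mediated subline COR L23/R seeded at 5×10^3 per 200 µL. K562 leukemia cells and K562 transduced with human MDR1 (not drug-selected) seeded at 3×10^4 per 200 µL. Non-fibroblast lines grown in RPMI-1640 with 5% FBS. MTT 3 h, read at 540 nm. Mean ± SE of three experiments.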

A short description of data set [7]: Intracellular uptake of drug in presence of ADM and absence of VRPin HET-SR-2SC-LNM cell line. Conditions: Mesocricetus auratus.
A short description of data set [8]: Intracellular uptake of drug in presence of ADM and in absence of VRP in 2SC/20 cell line. To be noted: Mesocricetus auratus.
For data set [9], the species on record is Homo sapiens. Briefly: Cytotoxicity against cell line mS/0.5 and pgp determined by MTT test. Format: functional.
Data set [10] in a line: Intracellular uptake of drug in presence of 3H VBL and VRP in 2SC/20 cell line. To be noted: Mesocricetus auratus.
A short description of data set [11]: Intracellular uptake of drug in presence of ADM and VRP in 2SC/20 cell line. To be noted: Mesocricetus auratus.
Data set [12] can be described thus: Intracellular uptake of drug in presence of 3H VBL and absence of VRPin HET-SR-2SC-LNM cell line. To be noted: Mesocricetus auratus.
Data set [13] in a line: Index of sensitisation (IS)in presence of ADM and 2SC/2O. Format: functional. An outline of the steps:
as §1

Data set [14] can be described thus: Intracellular uptake of drug in presence of 3H VBL and VRP in HET-SR-2SC-LNM cell line. Conditions: Mesocricetus auratus.
Data set [15] in a line: Intracellular uptake of drug in presence of 3H VBL and in absence of VRP in 2SC/20 cell line. Conditions: Mesocricetus auratus.
The subject of data set [16] is K562. In words: Cytotoxicity against cell line K562 determined by MTT test. Format: functional, cell-based. Conditions: Homo sapiens. Summed up: as §2
A short description of data set [17]: Cytotoxicity against cell line 2SC/20 of hamster determined by MTT test. Conditions: Mesocricetus auratus.
The nature of data set [18]: Cytotoxicity against HET-SR-2SC-LNM cell line of hamster determined by MTT test. To be noted: Mesocricetus auratus.
The nature of data set [19]: Partition coefficient (logP). To be noted: octanol/water. Format: physicochemical.
Data set [20] can be described thus: Inhibitory concentration against the growth of 2SC/20 cell line after 72 hr of drug exposure by MTT test. Conditions: Mesocricetus auratus.
A short description of data set [21]: Inhibitory concentration against the growth of HET-SR-2SC-LNM cell line after 72 hr of drug exposure by MTT test. Conditions: Mesocricetus auratus.
Data set [22] can be described thus: Inhibitory concentration against the growth of HET-SR-2SC-LNM cell line after 72 hr of drug exposure by MTT test. Format: functional, Cricetulus griseus.
Data set [23] can be described thus: Inhibitory concentration against the growth of 2SC/20 cell line after 72 hr of drug exposure by MTT test. The class given is functional, Cricetulus griseus. An outline of the steps: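 Syrian hamster embryo fibroblasts (parental line or its colchicine-selected Pgp-positive 2SC/20 subline), grown in DMEM with 5% FBS at 37 °C, 5% CO2; selective agent withdrawn 2 days before use. (3–4) × 10³ cells per well, treated 16 h after plating, exposed 72 h. MTT (2 mg/mL solution) added for 3 h, formazan dissolved in acidified DMSO, absorbance read at 540 nm.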

Data set [24] can be described thus: Index of sensitisation (IS) calculated as mean IC50 for cells incubated with VBL and of 2SC/2O. Format: functional. An outline of the steps: as §1
Data set [25] is described as follows: Index of sensitisation (IS) calculated as mean IC50 for cells incubated with ADM and of 2SC/2O. The class given is functional. An outline of the steps:
as §1

Data set [26] can be described thus: Index of sensitisation (IS) calculated as mean IC50 for cells incubated with ADM and of HET-SR-2SC-LNM. The class given is functional. An outline of the steps:
as §1

Data set [27] can be described thus: Cytotoxicity against cell line HET-SR-2SC-LNM determined by MTT test. Conditions: Mesocricetus auratus.
Data set [28] is described as follows: Index of sensitisation (IS) calculated as mean IC50 for cells incubated with VBL and of HET-SR-2SC-LNM. The class given is functional. An outline of the steps:
as §1

Data set [29] can be described thus: Cytotoxicity against cell line McA RH 7777 determined by MTT test. Format: functional. Conditions: Rattus norvegicus, McA-RH7777.
The nature of data set [30]: Cytotoxicity against cell line HET-SR-2SC-LNM of hamster determined by MTT test. To be noted: Mesocricetus auratus.
Data set [31] is described as follows: Cytotoxicity against cell line COR/L23P determined by MTT test. Format: functional. To be noted: Homo sapiens. Summed up:
(§3)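 MTT assay after 72 h exposure, in duplicate. Human lung carcinoma COR L23/P and its adriamycin-selected MRP-mediated subline COR L23/R seeded at 5×10^3 per 200 µL. K562 leukemia cells and K562 transduced with human MDR1 (not drug-selected) seeded at 3×10^4 per 200 µL. MTT 3 h, read at 540 nm. Mean ± SE of three experiments.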

The species entered for data set [32] is Homo sapiens. Briefly: Cytotoxicity against cell line mS determined by MTT test. The class given is functional.
The nature of data set [33]: Cytotoxicity against cell line COR/L23R and MRP determined by MTT test. Format: functional. Conditions: Homo sapiens, COR-L23/R. An outline of the steps:
as §2

A short description of data set [34]: Cytotoxicity against cell line 2SC/20 determined by MTT test. To be noted: Mesocricetus auratus.
Data set [35] in a line: Cytotoxicity against cell line […] and MRP determined by MTT test. The class given is functional. To be noted: Homo sapiens. Summed up: as §3

Structures can show the parent of a compound that is named as a salt.

One may read the IC50 as the concentration needed to halve the response being measured. Lower therefore signals greater potency. As a reminder, the logP is the decadic logarithm of the partition coefficient of the neutral form, usually between octanol and water. A low value points to lower lipophilicity.

Regarding `COc1ccc(CCN(C)CCCC(C#N)(c2ccc(OC)c(OC)c2)C(C)C)cc1OC` (configuration not stated) [VERAPAMIL HYDROCHLORIDE], the IS in [1] came out at 2; in data set [2], 4; in [5] it was 11; in data set [13] it was 11. Further, the drug uptake in [3] was 310 pmol/30 min; in [7], 235 pmol/30 min; in data set [8] it was 132 pmol/30 min; in [10], 23 pmol/mg protein; in [11], 289 pmol/30 min; in data set [12], 22 pmol/mg protein. Also, the results for the drug uptake in [14] and in data set [15] were 29 pmol/mg protein and 10 pmol/mg protein, respectively. Further, the IC50 in data set [4] was determined as 470 µM; in the data set on K562 [6] it was 100 µM; in the data set filed under Homo sapiens [9], 230 µM; in the data set with K562 [16], 100 µM.

As for `COc1ccc(CNCCNCc2ccc(OC)c(OC)c2)cc1OC`, the half-inhibitory concentration (IC50) in data set [17] came to 470 µM; in data set [18], 520 µM. The same molecule returned a log partition coefficient (logP) in data set [19] of 3.78.

Consider `CC[C@]1(O)C[C@@H]2CN(CCc3c([nH]c4ccccc34)[C@@](C(=O)OC)(c3cc4c(cc3OC)N(C)[C@H]3[C@@](O)(C(=O)OC)[C@H](OC(C)=O)[C@]5(CC)C=CCN6CC[C@]43[C@@H]65)C2)C1` [VINBLASTINE], for which the IC50 in data set [20] stood at 246 nM; in data set [21] it was 18 nM.

As for BLEOMYCIN, the IC50 in [22] turned out to be 519 nM; in [23], 517 nM.

`COc1ccc(CNCCN(C/C=C(\C)CC/C=C(\C)CCC=C(C)C)Cc2ccc(OC)c(OC)c2)cc1OC`: the half-inhibitory concentration (IC50) in [17] stood at 13 µM; in data set [27], 35 µM. Also, the IS in data set [24] is 12; in data set [25], 12; in data set [26], 2; in data set [28], 6.

Turning to `COc1cc2c(c(OC)c1OC)-c1ccc(OC)c(=O)cc1[C@@H](NC(C)=O)CC2` [COLCHICINE], the IC50 stood at 500 nM in data set [20] and 25 nM in [21].

For `COc1cccc2c1C(=O)c1c(O)c3c(c(O)c1C2=O)C[C@@](O)(C(=O)CO)C[C@@H]3O[C@H]1C[C@H](N)[C@H](O)[C@H](C)O1` [DOXORUBICIN], the IC50 is 620 nM in [20] and 52 nM in [21].

With `COc1ccc(CNCCN(C/C=C(\C)CCC=C(C)C)Cc2ccc(OC)c(OC)c2)cc1OC.Cl`, the IC50 in data set [17] turned out to be 10 µM; in data set [29], 55 µM; in data set [30], 15 µM; in data set [4] it was 20 µM; with K562 [6], 125 µM; in the data set listed under Homo sapiens [9], 18 µM. The IC50 in [31] is 25 µM; in the data set listed under Homo sapiens [32] it was 40 µM; in data set [33] it was 13 µM; with K562 [16], 125 µM. Further, the IS in [24] is 11; in [25], 12; in data set [26], 2; in data set [28], 8. For the same molecule, the lipophilicity (logP) in data set [19] came out at 4.51.

Take `COc1ccc(CNCCN(C/C=C(\C)CC/C=C(\C)CC/C=C(\C)CC/C=C(\C)CC/C=C(\C)CC/C=C(\C)CC/C=C(\C)CC/C=C(\C)CCC=C(C)C)Cc2ccc(OC)c(OC)c2)cc1OC`: the IS in data set [1] stood at 2; in data set [2], 1; in data set [5] it was 4; in [13] it was 6. In addition, the IC50 in data set [29] was 65 µM; in data set [4] it was 55 µM; in [34], 20 µM; with K562 [6], 250 µM; in the data set listed under Homo sapiens [9], 45 µM; in [31] it was over 200 µM. Besides, the IC50 in data set [27] was 80 µM; in the data set filed under Homo sapiens [32], 86 µM; in [35], over 200 µM; in the data set on K562 [16], 250 µM.
